Assay results published in ChEMBL document CHEMBL1140162, “3-amino-7-phthalazinylbenzoisoxazoles as a novel class of potent, selective, and orally available inhibitors of p38alpha mitogen-activated protein kinase” (J Med Chem, 2008).
Values belong to the molecule of their own block, whether it stands above or below them.

Legend:
Blood = test: Inhibition of TNF-induced IL8 production in human whole blood; type: functional, tissue-based
THP-1 = test: Inhibition of LPS-induced TNFalpha production in human THP1 cells after 3 hrs; type: functional, cell-based; details: THP-1, 3 h
Cytochrome P450 3A4 = Cytochrome P450 3A4 (Homo sapiens, UniProt P08684); test: Inhibition of CYP3A4 in human liver microsomes; type: ADME, Microsome
Sequence of Cytochrome P450 3A4 (P08684 whole entry): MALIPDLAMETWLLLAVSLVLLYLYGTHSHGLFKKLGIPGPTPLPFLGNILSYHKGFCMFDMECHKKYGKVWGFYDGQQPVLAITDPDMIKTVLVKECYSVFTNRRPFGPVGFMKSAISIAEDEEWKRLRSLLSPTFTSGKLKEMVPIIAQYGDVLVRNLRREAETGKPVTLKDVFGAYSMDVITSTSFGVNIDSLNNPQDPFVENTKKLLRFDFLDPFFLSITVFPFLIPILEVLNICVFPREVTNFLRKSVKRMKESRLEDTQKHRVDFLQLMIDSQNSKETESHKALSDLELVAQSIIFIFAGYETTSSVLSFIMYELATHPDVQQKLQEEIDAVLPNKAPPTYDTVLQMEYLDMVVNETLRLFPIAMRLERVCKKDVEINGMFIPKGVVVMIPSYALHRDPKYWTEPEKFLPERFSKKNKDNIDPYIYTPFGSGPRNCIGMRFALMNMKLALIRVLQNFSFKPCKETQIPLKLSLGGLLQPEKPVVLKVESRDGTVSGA

[1] = molecular target: T1, Mitogen-activated protein kinase 14 (Homo sapiens, UniProt Q16539); test: Inhibition of human recombinant GST-tagged p38alphaMAPK-induced ATF2 phosphorylation
T1 sequence (Q16539 whole entry): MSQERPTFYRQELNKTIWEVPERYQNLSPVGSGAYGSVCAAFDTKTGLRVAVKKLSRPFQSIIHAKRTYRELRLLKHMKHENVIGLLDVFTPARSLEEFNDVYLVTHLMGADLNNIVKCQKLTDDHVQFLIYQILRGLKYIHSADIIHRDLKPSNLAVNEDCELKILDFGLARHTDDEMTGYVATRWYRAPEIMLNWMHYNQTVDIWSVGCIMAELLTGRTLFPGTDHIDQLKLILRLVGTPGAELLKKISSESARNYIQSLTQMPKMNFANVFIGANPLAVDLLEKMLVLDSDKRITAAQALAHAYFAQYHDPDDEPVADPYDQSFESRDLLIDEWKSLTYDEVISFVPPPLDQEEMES

Cytochrome P450 2D6 = Cytochrome P450 2D6 (Homo sapiens, UniProt P10635); test: Inhibition of CYP2D6; type: ADME
Sequence of Cytochrome P450 2D6 (P10635 whole entry): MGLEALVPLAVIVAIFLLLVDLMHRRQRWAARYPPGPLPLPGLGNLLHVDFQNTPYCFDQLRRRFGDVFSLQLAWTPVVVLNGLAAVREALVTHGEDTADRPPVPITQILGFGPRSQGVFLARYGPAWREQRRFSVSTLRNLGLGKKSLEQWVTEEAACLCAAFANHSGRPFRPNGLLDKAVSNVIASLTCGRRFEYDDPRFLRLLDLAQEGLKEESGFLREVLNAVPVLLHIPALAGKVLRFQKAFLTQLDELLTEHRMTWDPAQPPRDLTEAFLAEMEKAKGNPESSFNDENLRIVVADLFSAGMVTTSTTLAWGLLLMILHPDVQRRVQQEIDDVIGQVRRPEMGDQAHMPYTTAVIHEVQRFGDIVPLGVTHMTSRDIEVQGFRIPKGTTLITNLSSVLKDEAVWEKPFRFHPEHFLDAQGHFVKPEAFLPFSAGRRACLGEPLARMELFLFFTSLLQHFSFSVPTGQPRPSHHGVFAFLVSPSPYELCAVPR

Rattus norvegicus [2] = test: Oral bioavailability in Sprague-Dawley rat at 10 mg/kg; type: ADME, organism-based; details: in vivo
Summary of the method: (§1)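 Sprague-Dawley rats dosed orally at 10 mg/kg as a solution in 1% Tween-80 in OralPlus (pH 2.2); bioavailability derived against 2 mg/kg iv dosing.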

Liver microsomes [3] = test: Metabolic stability in human liver microsomes assessed per mg of protein by LCMS in presence of NADPH; type: ADME, Microsome
Summary of the method: (§2)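 Test article 1 µM incubated with rat or human liver microsomes (0.1 mg/mL) in 66.67 mM potassium phosphate pH 7.4; NADPH 1 mM started reaction, blank without NADPH; stopped at 10 min with acetonitrile/0.05% formic acid; remaining parent quantified by LCMS; triplicates.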

[4] = molecular target: T2, Mitogen-activated protein kinase 11 (Homo sapiens, UniProt Q15759); test: Inhibition of human recombinant GST-tagged p38beta-induced ATF2 phosphorylation
T2 sequence (Q15759 whole entry): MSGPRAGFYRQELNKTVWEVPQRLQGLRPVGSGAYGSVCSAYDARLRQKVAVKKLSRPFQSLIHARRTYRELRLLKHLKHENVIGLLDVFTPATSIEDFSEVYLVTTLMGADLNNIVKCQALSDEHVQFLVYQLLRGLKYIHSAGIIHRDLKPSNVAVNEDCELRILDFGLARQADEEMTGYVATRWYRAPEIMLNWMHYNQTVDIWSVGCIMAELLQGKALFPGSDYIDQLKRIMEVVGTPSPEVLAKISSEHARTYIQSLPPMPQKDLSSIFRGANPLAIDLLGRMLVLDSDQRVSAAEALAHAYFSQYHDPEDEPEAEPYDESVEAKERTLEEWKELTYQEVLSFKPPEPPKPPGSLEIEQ

Rattus norvegicus [5] = test: Antiinflammatory effect in po dosed collagen-induced arthritis Lewis rat model assessed as inhibition of paw swelling administered once a day for 7 days; type: functional
Summary of the method: (§3)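 Lewis rats immunized intradermally with porcine type II collagen in incomplete Freund's adjuvant; dosing oral, once daily for 7 days from disease onset (days 10-12), vehicle 1% Tween-80 in Oraplus pH 2.2, doses 0.03-3.0 mg/kg. Paw diameter measured daily days 0-7; area under swelling curve used for percent inhibition versus vehicle; n = 8 rats/group. Exposure values interpolated.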

[6] = Elimination half life in Sprague-Dawley rat at 2 mg/kg, iv; type: ADME, organism-based; set-up: dose 2 mg/kg, route intravenous; details: in vivo
Summary of the method: (§4)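 Sprague-Dawley rats given 2 mg/kg intravenously; clearance, volume of distribution and elimination half-life derived from plasma profile.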

Liver microsomes [7] = test: Metabolic stability in Sprague-Dawley rat liver microsomes assessed per mg of protein by LCMS in presence of NADPH; type: ADME, Microsome; summary of the method: as §2
Rattus norvegicus [8] = test: Cmax in po dosed collagen-induced arthritis Lewis rat model; type: ADME, organism-based; set-up: route oral; details: in vivo; summary of the method: as §3
[9] = molecular target: T2, Mitogen-activated protein kinase 11; test: Inhibition of p38beta at 1 uM relative to control
[10] = molecular target: T3, Mast/stem cell growth factor receptor Kit (Homo sapiens, UniProt P10721); test: Inhibition of c-KIT
T3 sequence (P10721 whole entry): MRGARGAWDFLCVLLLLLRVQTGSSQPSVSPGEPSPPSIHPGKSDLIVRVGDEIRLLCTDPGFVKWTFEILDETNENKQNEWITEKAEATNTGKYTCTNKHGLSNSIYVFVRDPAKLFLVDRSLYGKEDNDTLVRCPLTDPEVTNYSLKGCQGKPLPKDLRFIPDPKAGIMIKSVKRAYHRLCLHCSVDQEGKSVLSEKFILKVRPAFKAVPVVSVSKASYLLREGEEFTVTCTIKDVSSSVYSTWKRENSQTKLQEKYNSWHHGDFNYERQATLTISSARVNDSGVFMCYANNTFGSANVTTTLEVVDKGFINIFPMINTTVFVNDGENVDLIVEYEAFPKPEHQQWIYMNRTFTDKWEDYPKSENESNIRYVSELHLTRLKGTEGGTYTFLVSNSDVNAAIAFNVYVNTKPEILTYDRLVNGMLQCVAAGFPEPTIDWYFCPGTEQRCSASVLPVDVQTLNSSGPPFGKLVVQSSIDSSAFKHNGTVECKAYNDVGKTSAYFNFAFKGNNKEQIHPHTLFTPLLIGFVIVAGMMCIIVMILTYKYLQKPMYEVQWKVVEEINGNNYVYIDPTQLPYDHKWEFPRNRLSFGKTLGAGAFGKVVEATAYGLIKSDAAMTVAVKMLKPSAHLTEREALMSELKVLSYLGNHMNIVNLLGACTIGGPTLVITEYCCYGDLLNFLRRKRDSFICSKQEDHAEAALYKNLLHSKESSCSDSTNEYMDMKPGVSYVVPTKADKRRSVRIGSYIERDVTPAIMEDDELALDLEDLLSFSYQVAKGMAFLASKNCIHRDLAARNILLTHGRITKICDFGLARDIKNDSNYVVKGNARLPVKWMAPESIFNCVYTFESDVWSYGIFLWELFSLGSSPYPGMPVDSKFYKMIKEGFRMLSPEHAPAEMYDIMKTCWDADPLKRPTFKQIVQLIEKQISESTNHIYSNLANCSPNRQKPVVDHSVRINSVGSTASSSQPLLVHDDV

[11] = molecular target: T3, Mast/stem cell growth factor receptor Kit; test: Inhibition of c-KIT at 1 uM relative to control
[12] = Concentration of drug level in po dosed collagen-induced arthritis Lewis rat model after 24hrs; type: ADME, organism-based; details: in vivo, read-out: Drug uptake; summary of the method: as §3
[13] = Protein binding in Sprague-Dawley rat plasma; type: ADME, cell-free; details: read-out: PPB (converted)
Summary of the method: (§5)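 Plasma protein binding in rat or human plasma measured by ultrafiltration.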

[14] = molecular target: T4, Platelet-derived growth factor receptor beta (Homo sapiens, UniProt P09619); test: Inhibition of PDGFRbeta
T4 sequence (P09619 whole entry): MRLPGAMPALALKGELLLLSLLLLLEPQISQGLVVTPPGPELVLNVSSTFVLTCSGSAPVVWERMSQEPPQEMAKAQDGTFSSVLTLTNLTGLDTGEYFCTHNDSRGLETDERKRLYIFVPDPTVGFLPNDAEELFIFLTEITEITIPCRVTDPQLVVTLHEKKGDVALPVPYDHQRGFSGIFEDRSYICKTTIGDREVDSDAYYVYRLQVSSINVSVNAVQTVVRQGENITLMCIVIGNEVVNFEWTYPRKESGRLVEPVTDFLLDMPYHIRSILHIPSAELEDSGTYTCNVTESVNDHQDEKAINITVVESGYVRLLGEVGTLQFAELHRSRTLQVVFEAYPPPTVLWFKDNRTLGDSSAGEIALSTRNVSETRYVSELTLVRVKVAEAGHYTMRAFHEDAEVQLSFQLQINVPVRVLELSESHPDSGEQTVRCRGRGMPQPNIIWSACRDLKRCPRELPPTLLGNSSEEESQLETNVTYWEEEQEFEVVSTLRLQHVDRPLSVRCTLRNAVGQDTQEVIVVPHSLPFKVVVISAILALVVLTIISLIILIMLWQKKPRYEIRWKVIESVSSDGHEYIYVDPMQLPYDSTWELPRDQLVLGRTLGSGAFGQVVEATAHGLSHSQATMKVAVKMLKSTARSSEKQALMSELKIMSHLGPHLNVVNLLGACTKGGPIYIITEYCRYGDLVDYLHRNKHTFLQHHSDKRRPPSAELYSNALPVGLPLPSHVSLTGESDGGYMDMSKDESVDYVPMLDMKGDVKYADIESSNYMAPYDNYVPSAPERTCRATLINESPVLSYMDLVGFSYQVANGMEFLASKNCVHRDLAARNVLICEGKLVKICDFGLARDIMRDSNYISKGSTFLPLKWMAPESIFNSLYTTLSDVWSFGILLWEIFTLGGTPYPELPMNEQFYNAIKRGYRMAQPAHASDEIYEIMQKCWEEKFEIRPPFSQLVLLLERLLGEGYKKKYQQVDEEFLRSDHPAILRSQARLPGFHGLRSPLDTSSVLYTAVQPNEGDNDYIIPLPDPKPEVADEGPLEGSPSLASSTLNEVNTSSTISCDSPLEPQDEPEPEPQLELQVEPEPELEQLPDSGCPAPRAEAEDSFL

[15] = molecular target: T4, Platelet-derived growth factor receptor beta; test: Inhibition of PDGFRbeta at 1 uM relative to control
Rattus norvegicus [16] = test: Cmax in Sprague-Dawley rat at 10 mg/kg, po; type: ADME, organism-based; set-up: dose 10 mg/kg, route oral; details: in vivo; summary of the method: as §1
[17] = molecular target: Voltage-gated inwardly rectifying potassium channel KCNH2 (Homo sapiens, UniProt Q12809); test: Inhibition of human ERG by manual electrophysiology
Sequence of Voltage-gated inwardly rectifying potassium channel KCNH2 (Q12809 whole entry): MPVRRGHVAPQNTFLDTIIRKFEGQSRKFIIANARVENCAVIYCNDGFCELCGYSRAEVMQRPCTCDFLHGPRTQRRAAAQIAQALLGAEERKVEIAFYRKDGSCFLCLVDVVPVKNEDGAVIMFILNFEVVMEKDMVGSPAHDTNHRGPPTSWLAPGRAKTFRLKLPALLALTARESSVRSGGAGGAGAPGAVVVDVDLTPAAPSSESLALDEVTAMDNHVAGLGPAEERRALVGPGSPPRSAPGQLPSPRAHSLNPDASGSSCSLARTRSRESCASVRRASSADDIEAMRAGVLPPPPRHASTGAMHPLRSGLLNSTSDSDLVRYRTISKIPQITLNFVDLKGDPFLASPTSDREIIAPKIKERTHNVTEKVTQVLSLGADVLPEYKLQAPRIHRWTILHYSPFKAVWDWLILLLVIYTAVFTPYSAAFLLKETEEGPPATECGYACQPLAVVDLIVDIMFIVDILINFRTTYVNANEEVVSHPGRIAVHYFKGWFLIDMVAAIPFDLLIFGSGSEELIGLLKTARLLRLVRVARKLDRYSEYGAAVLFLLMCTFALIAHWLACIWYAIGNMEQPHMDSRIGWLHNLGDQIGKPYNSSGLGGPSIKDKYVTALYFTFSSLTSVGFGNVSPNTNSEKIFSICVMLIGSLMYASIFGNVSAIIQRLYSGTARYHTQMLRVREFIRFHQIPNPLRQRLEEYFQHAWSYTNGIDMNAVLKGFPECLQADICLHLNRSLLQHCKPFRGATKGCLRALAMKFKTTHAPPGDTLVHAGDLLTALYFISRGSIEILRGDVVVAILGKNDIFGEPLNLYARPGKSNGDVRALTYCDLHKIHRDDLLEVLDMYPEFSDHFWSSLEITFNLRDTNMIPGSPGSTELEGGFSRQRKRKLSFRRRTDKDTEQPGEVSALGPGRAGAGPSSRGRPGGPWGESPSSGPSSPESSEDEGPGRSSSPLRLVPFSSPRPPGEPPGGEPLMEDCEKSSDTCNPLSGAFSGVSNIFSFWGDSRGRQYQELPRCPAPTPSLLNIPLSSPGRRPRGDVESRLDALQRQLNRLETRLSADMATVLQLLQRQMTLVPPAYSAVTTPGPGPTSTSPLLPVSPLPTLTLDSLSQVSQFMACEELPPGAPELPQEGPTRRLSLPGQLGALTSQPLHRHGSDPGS

Rattus norvegicus [18] = test: AUC (0 to 24 hrs) in po dosed collagen-induced arthritis Lewis rat model; type: ADME, organism-based; set-up: time < 24 hr, route oral; details: in vivo; summary of the method: as §3
[19] = Volume of distribution in Sprague-Dawley rat at 2 mg/kg, iv; type: ADME, organism-based; set-up: dose 2 mg/kg, route intravenous; details: in vivo; summary of the method: as §4
[20] = molecular target: T1, Mitogen-activated protein kinase 14; test: Inhibition of p38alpha at 1 uM relative to control
[21] = Tmax in Sprague-Dawley rat at 10 mg/kg, po; type: ADME, organism-based; set-up: dose 10 mg/kg, route oral; details: in vivo; summary of the method: as §1
[22] = Protein binding in human plasma; type: ADME, cell-free; details: read-out: PPB (converted); summary of the method: as §5
[23] = molecular target: T5, Nuclear receptor subfamily 1 group I member 2 (Homo sapiens, UniProt O75469); test: Activation of human PXR
T5 sequence (O75469 whole entry): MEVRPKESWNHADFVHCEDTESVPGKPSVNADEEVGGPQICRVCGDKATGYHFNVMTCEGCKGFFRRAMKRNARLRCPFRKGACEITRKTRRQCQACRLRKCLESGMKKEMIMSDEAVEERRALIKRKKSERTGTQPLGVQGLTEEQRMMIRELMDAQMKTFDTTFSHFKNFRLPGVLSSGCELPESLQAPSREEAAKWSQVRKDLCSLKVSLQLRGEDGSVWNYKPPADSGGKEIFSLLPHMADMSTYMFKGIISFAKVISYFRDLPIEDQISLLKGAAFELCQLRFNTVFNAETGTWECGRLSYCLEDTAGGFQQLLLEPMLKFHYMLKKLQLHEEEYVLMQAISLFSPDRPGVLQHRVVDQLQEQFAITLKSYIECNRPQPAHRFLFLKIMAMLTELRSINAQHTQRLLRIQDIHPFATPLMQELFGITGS

SMILES: CC(C)Nc1noc2c(-c3ccc4c(N5CCOC[C@@H]5C)nncc4c3)c(Cl)ccc12
- IC50 (Blood): 15 nM
- IC50 (THP-1): 3.6 nM
- IC50 (Cytochrome P450 3A4): 4500 nM
- Ki [1]: 0.4 nM

SMILES: Cc1ccc2c(N)nsc2c1-c1ccc2c(N3CCOC[C@@H]3C)nncc2c1
- IC50 (Blood): 50 nM
- IC50 (THP-1): 29 nM
- IC50 (Cytochrome P450 3A4): 4000 nM
- Ki [1]: 2 nM

SMILES: Cc1ccc2c(NC3CC3)noc2c1-c1ccc2c(NC(C)C)nncc2c1
- IC50 (Blood): 0.7 nM
- IC50 (THP-1): 0.4 nM
- IC50 (Cytochrome P450 3A4): 5600 nM
- Ki [1]: 0.5 nM
- IC50 (Cytochrome P450 2D6): > 25000 nM

SMILES: CC[C@H](C)Nc1nncc2cc(-c3c(C)ccc4c(NC)noc34)ccc12
- IC50 (Blood): 2.1 nM
- IC50 (THP-1): 1.3 nM
- IC50 (Cytochrome P450 3A4): > 25000 nM
- Ki [1]: 0.2 nM

SMILES: Cc1ccc2c(N)n[nH]c2c1-c1ccc2c(N3CCOC[C@@H]3C)nncc2c1
- IC50 (Blood): 153 nM
- IC50 (THP-1): 120 nM
- Ki [1]: 16 nM

SMILES: CNc1noc2c(-c3ccc4c(N5CCOC[C@@H]5C)nncc4c3)c(Cl)ccc12
- IC50 (Blood): 3.3 nM
- IC50 (THP-1): 1.3 nM
- IC50 (Cytochrome P450 3A4): 6000 nM
- Ki [1]: 0.2 nM

SMILES: CNc1noc2c(-c3ccc4c(OC(C)C)nncc4c3)c(C)ccc12
- IC50 (Blood): 7 nM
- IC50 (THP-1): 0.7 nM
- IC50 (Cytochrome P450 3A4): > 25000 nM
- Ki [1]: 0.4 nM

SMILES: Cc1ccccc1-c1nncc2cc(-c3c(C)ccc4c(NC5CC5)noc34)ccc12
- IC50 (Blood): 3.3 nM
- IC50 (THP-1): 0.4 nM
- IC50 (Cytochrome P450 3A4): 1800 nM
- Ki [1]: 0.4 nM
- IC50 (Cytochrome P450 2D6): > 25000 nM

SMILES: CNc1noc2c(-c3ccc4c(C(C)C)nncc4c3)c(C)ccc12
- IC50 (Blood): 3.4 nM
- IC50 (THP-1): 1.1 nM
- IC50 (Cytochrome P450 3A4): > 25000 nM
- Ki [1]: 1.1 nM

SMILES: CNc1noc2c(-c3ccc4c(NC(C)C)nncc4c3)c(C)ccc12
- IC50 (Blood): 2.2 nM
- IC50 (THP-1): 0.7 nM
- IC50 (Cytochrome P450 3A4): > 25000 nM
- Ki [1]: 0.5 nM

Further lines, with some results ahead:

- IC50 (Blood): 1.4 nM
- IC50 (THP-1): 0.8 nM
- Ki [1]: 0.8 nM
- IC50 (Cytochrome P450 2D6): > 25000 nM
SMILES: CC(=O)N1CCN(c2nncc3cc(-c4c(C)ccc5c(NC6CC6)noc45)ccc23)[C@@H](C)C1

- IC50 (Blood): 2 nM
- IC50 (THP-1): 0.7 nM
- IC50 (Cytochrome P450 3A4): > 25000 nM
- Ki [1]: 0.6 nM
SMILES: CC(=O)Nc1noc2c(-c3ccc4c(N5CCOC[C@@H]5C)nncc4c3)c(C)ccc12

- IC50 (Blood): 5.2 nM
- IC50 (THP-1): 3.6 nM
- IC50 (Cytochrome P450 3A4): 12000 nM
- Ki [1]: 0.3 nM
SMILES: Cc1ccc2c(N)noc2c1-c1ccc2c(N3CCOC[C@@H]3C)nncc2c1

- IC50 (Blood): 1.3 nM
- IC50 (THP-1): 0.6 nM
- IC50 (Cytochrome P450 3A4): 5600 nM
- Ki [1]: 0.7 nM
- IC50 (Cytochrome P450 2D6): > 25000 nM
SMILES: Cc1ccc2c(NC3CC3)noc2c1-c1ccc2c(N3CCOC[C@@H]3C)nncc2c1

- IC50 (Blood): 4.5 nM
- IC50 (THP-1): 1 nM
- IC50 (Cytochrome P450 3A4): > 25000 nM
- Ki [1]: 0.3 nM
SMILES: CNc1noc2c(-c3ccc4c(N5CCOC[C@H]5C)nncc4c3)c(C)ccc12

- IC50 (Blood): 2 nM
- IC50 (THP-1): 0.4 nM
- IC50 (Cytochrome P450 3A4): 10000 nM
- Ki [1]: 0.3 nM
SMILES: CCNc1noc2c(-c3ccc4c(N5CCOC[C@@H]5C)nncc4c3)c(C)ccc12

- F (Rattus norvegicus [2]): 67%
- Stability (Liver microsomes [3]): 132 µL/min
- IC50 (Blood): 3.3 nM
- IC50 (THP-1): 0.4 nM
- IC50 (Cytochrome P450 3A4): > 25000 nM
- Ki [4]: 1.8 nM
- half-life [6]: 2.8 h
- Stability (Liver microsomes [7]): 120 µL/min
- Cmax (Rattus norvegicus [8]): 7 nM
- inhibition [9]: < 50%
- Ki [1]: 0.4 nM
- IC50 [10]: 1600 nM
- inhibition [11]: < 50%
- concentration at 24 h [12]: 0.3 nM
- fraction unbound [13]: 0.1
- IC50 [14]: 830 nM
- inhibition [15]: < 50%
- Cmax (Rattus norvegicus [16]): 1.04 µg/mL
- AUC (Rattus norvegicus [18]): 22.4 nM·h
- Vd [19]: 2.4 L/kg
- inhibition [20]: < 50%
- Tmax [21]: 1.7 h
- fraction unbound [22]: 0.08
- Activity [23]: Not Active
SMILES: CNc1noc2c(-c3ccc4c(N5CCOC[C@@H]5C)nncc4c3)c(C)ccc12
- Activity (Rattus norvegicus [5]): Dose-dependent effect
- ED50 (Rattus norvegicus [5]; 168 h): 0.05 mg/kg
- IC50 [17]: 13000 nM
